Results on 40 compounds are retold here after article PMC2217204 (The Journal of General Physiology, 2000).

Several values for one entry are separate records, joined by “and”; a condition that tells them apart may be missing. Equal entries are not always repeated. Where two headings read alike, the source gives them in different places.

Data set [1] concerns the target T1, KACh channel (Rattus norvegicus, UniProt P48548+P63251).
T1 sequence (P63251 1-501): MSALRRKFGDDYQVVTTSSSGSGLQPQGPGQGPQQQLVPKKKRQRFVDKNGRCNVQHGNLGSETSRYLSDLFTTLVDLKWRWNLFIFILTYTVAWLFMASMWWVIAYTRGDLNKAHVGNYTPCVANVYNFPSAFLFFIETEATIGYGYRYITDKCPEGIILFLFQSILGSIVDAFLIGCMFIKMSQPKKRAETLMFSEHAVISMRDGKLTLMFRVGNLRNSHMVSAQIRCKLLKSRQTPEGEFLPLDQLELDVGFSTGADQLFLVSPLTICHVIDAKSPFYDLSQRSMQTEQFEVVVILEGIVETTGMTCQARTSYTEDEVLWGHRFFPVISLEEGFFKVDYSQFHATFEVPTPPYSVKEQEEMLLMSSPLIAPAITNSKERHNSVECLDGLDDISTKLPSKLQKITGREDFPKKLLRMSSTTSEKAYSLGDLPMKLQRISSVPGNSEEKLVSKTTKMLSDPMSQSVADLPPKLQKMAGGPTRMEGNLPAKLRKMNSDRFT
T1 sequence (P48548 1-419): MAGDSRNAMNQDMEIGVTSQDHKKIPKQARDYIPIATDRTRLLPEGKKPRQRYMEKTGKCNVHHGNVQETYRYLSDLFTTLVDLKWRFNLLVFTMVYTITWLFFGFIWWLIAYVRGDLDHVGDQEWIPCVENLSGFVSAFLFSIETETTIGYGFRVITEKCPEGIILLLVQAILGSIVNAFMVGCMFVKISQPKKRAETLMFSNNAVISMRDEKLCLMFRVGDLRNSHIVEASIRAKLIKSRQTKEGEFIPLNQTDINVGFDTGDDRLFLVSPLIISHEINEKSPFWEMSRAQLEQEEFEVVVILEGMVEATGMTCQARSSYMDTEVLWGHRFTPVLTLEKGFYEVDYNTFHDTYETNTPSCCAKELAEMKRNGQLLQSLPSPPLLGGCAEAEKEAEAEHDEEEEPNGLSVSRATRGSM
Type of data set: cell-based. The settings on record: for IC50 / K 1/2 (effect on ATP-dependent gating of KACh channel): atrial inside-out patches, 100 μM GTP and 4 mM ATP, lipid 0.1, 1, 3, 10 and 30 μM, n = 3 each; for reversal of inhibition of ATP-dependent gating: fatty acid–free albumin 50 μg/ml.

Data set [2] has as its target T1, KACh channel. The settings on record: cited from earlier work; for effect on KACh channel activity: physiological concentrations, ref Hong et al. 1996.
For data set [3], the target named is T1, KACh channel. Type of data set: cell-based. The settings on record: for τo1: 100 μM phospholipid, inside-out, n = 3.
A further data set addresses KATP channel (Rattus norvegicus, UniProt P70673). Put plainly: KATP channel, inside-out patches from adult rat ventricular cells. Format: cell-based. The settings on record: PIP2 applied soon after patch excision. The method, boiled down:
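KATP channels that appeared on forming inside-out patches were tested with 5 μM arachidonic acid on the cytoplasmic side. In some patches channels were first allowed to run down, then briefly exposed to 3 mM ATP to reactivate them before fatty acid was applied. Recordings were at 24–26°C; 2 μM was also tested (n = 3).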

Where [4] appears, read: K 1/2 (effect on ATP-dependent gating of KACh channel).
The mark [5] stands for this setting: read-out: K 1/2 (effect on ATP-dependent gating of KACh channel).

Chain of KATP channel (P70673 whole entry): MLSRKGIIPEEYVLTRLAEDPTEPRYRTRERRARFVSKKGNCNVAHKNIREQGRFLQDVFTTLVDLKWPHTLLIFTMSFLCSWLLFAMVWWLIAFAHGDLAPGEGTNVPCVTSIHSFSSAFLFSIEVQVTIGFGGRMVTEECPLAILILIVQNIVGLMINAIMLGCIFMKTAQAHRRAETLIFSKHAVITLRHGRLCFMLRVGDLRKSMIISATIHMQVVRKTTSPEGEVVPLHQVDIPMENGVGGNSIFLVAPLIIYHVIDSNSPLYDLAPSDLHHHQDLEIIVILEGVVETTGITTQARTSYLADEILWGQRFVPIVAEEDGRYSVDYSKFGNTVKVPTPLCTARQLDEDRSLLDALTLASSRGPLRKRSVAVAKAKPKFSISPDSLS
Chain of KATP channel (Q63563 whole entry partner): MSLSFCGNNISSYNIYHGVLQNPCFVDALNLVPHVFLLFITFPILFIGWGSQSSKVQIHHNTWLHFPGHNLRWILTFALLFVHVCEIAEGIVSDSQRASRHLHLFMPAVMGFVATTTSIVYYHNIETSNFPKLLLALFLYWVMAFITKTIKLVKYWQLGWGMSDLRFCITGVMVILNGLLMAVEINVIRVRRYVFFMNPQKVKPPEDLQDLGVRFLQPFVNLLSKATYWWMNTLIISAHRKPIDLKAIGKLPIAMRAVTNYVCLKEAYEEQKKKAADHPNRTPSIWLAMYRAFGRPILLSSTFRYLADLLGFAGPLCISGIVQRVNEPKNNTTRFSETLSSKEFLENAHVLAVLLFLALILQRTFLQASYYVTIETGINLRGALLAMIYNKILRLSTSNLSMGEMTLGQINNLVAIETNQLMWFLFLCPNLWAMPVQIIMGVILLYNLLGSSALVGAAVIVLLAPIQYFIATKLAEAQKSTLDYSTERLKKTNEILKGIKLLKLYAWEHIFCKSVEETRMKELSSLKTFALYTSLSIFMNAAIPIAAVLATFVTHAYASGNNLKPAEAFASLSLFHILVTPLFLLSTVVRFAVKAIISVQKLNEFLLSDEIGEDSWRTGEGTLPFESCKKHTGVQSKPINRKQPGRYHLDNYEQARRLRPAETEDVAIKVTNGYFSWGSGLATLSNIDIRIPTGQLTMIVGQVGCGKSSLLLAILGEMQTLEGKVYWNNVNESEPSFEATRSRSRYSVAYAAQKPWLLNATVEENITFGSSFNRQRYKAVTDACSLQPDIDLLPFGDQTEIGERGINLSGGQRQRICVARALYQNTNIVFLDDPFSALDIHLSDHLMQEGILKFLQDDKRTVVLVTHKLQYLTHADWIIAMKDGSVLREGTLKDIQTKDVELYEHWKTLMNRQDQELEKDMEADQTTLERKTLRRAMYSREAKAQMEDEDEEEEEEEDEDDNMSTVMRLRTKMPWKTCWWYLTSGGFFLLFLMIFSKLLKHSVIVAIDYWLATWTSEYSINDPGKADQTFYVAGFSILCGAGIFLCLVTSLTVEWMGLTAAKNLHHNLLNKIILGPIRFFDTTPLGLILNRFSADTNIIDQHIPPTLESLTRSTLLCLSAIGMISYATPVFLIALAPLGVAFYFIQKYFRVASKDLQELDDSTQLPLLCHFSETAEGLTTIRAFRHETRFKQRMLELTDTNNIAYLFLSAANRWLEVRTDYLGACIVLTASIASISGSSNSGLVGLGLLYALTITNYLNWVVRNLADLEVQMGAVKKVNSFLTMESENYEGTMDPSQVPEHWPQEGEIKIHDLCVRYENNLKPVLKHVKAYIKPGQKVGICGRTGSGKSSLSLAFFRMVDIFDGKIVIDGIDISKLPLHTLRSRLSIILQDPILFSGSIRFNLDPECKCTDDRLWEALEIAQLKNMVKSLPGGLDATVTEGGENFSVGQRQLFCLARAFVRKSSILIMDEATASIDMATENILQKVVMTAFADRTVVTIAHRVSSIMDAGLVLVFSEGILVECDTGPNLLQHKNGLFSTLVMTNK

The compound `CCCCCCCC(=O)OCC(CO)OC(=O)CCCCCCC` (stereo not shown) [1,2-dioctanoylglycerol] gave an IC50 on KACh channel [1] (setting [4]) of 2.8 ± 0.4 µM.

Take `CCCCCCCC/C=C\CCCCCCCC(=O)OCC(CO)OC(=O)CCCCCCC/C=C\CCCCCCCC` (stereo not shown) [1,2-dioleoylglycerol]: the IC50 on KACh channel [1] (setting [4]) came out at 21 ± 3 µM. Still for that read-out and setting: under `CCCCC/C=C\C/C=C\CCCCCCCC(=O)OCC(O)CO` (stereo not shown) [1-monolinoleoylglycerol] stands 8.4 ± 2.2 µM; under `CCCCCCCC/C=C\CCCCCCCC(=O)OCC(O)CO` (stereo not shown) [1-monooleoylglycerol], 42 ± 6 µM; under `CCCCCC/C=C\CCCCCCCC(=O)OCC(O)CO` (stereo not shown) [1-monopalmitoleoylglycerol], 52 ± 7 µM.

In the case of `CCCCCCCC/C=C\CCCCCCCC(=O)OCC(CO)OC(C)=O` (stereo not shown) [1-oleoyl-2-acetylglycerol], the IC50 against KACh channel [1] (setting [4]) came to 22 ± 3 µM.

As for `CCCCC/C=C\C/C=C\C/C=C\C/C=C\CCCC(=O)O[C@@H](CO)COC(=O)CCCCCCCCCCCCCCCCC` [1-stearoyl-2-arachidonoyl-sn-glycerol], the “K 1/2 (effect on ATP-dependent gating of KACh channel)” value on KACh channel [1] is recorded as “No effect”.

For `CCCCC/C=C\C/C=C\CCCCCCCC(=O)O[C@@H](CO)COC(=O)CCCCCCCCCCCCCCCCC` [1-stearoyl-2-linoleoyl-sn-glycerol], the “K 1/2 (effect on ATP-dependent gating of KACh channel)” value at KACh channel [1] is “No effect”.

In turn, `CCCCCCCC/C=C\CCCCCCCC(=O)OC(CO)CO` [2-monooleoylglycerol] had an IC50 on KACh channel [1] (setting [4]) of 48 ± 8 µM.

Regarding `CCCCC/C=C\C/C=C\C/C=C\C/C=C\CCCC(=O)OC` [Arachidonic acid methyl ester], on KACh channel [1] (setting [5]), the IC50 stood at 12 ± 3 µM. Same read-out and setting: under `CCCCC/C=C\C/C=C\C/C=C\C/C=C\CCCCO` [Arachidonyl alcohol] stands 44 ± 7 µM.

In the case of `[Ca+2]` [Ca^2+], the “effect on open time constant of the KACh channel” value at KACh channel [2] (at concentrations above 30 μM, ref Kim 1991) is on record as “decreased”. In addition, on KACh channel [2], the “effect on KACh channel activity” value is listed as “no significant effect”. For the compound `CCCCCCCC(=O)O` [Caprylic acid (8:0), Caprylic acid], the “K 1/2 (effect on ATP-dependent gating of KACh channel)” value on KACh channel [1] is reported as “No effect”. Take `CCCCCCCCCCCCCC=CC(O)C(CO)NC(C)=O` (stereo not shown) [Ceramide (C-2)]: the “K 1/2 (effect on ATP-dependent gating of KACh channel)” value on KACh channel [1] is “No effect”. Compound `CC/C=C\C/C=C\C/C=C\C/C=C\C/C=C\C/C=C\CCC(=O)O` [Docosahexaenoic acid [22:6 (n-3)], Docosahexaenoic acid] displayed an IC50 on KACh channel [1] (setting [4]) of 1.4 ± 0.2 µM. In turn, `CC/C=C\C/C=C\C/C=C\C/C=C\C/C=C\CCCC(=O)O` [Eicosapentaenoic acid [20:5 (n-3)], Eicosapentaenoic acid] came in with an IC50 at KACh channel [1] (setting [4]) of 5.6 ± 2.2 µM. On to `CCCCCCCC/C=C/CCCCCCCC(=O)O` [Elaidic acid [t-18:1 (n-9)], Elaidic acid], for which the IC50 at KACh channel [1] (setting [4]) came out at 21.6 ± 4.8 µM. `OCC(O)CO` [Glycerol]: the “K 1/2 (effect on ATP-dependent gating of KACh channel)” value at KACh channel [1] is on record as “No effect”. Still for that read-out and setting: then `O=P(O)(O)OCC(O)CO` (stereo not shown) [Glycerophosphate], with “No effect”; and `CCCCC/C=C\C\C=C/C=C/C=C/[C@@H](SC[C@H](NC(=O)CC[C@H](N)C(=O)O)C(=O)NCC(=O)O)[C@@H](O)CCCC(=O)O` [Leukotriene C4], with “No effect”. In the case of `CCCCC/C=C/C/C=C/CCCCCCCC(=O)O` [Linoelaidic acid [t,t-18:2 (n-6)], Linoelaidic acid], the IC50 on KACh channel [1] (setting [5]) was found to be 3.2 ± 0.6 µM. The same measure, in the same setting: under `CCCCCCCC/C=C\CCCCCCCCCCCCCC(=O)O` [Nervonic acid [24:1 (n-9)], Nervonic acid] stands 12.5 ± 2.1 µM.

For the compound `CCCCCCCC/C=C\CCCCCCCC(=O)O` [Oleic acid [18:1 (n-9)], Oleic acid], the “inhibition of ATP-dependent gating, extracellular application” value on KACh channel [1] (5 μM in the pipette solution (extracellular), after 5 min, n = 4 each) is listed as “did not inhibit”. In addition, the “Hill coefficient of inhibition” value on KACh channel [1] (ATP-modified KACh channels, inside-out) is reported as ~2. This compound displayed an IC50 against KACh channel [1] (setting [4]) of 1.5 ± 0.2 µM. Moreover, the inhibition at 50 µM at KACh channel [1] (read-out: partial inhibition of ATP-dependent gating, extracellular application) came out at 65 ± 6%. Moreover, the “inhibitory potency after incubation” value against KACh channel [1] (room temperature or 37°C for 30 min) was “reduced their inhibitory potency significantly”. Further, the “effect on PIP2-dependent gating of KACh channel” value on KACh channel [3] (2 μM fatty acid applied with 30 μM PIP2) was “inhibited”. Turning to `CCCCCCCCCCCCCCCC(=O)O` [Palmitic acid (16:0), Palmitic acid], the “K 1/2 (effect on ATP-dependent gating of KACh channel)” value at KACh channel [1] is “No effect”. On KACh channel [1] (setting [4]), `CCCCCC/C=C\CCCCCCCC(=O)O` [Palmitoleic acid [16:1 (n-7)], Palmitoleic acid] had an IC50 of 10.5 ± 2.4 µM. For the compound `CCCCCCCCCCCCCC(=O)O[C@@H]1[C@@H](C)[C@@]2(O)[C@@H](C=C(CO)C[C@]3(O)C(=O)C(C)=C[C@@H]23)[C@@H]2C(C)(C)[C@]12OC(C)=O` [Phorbol myristate acetate], the “K 1/2 (effect on ATP-dependent gating of KACh channel)” value at KACh channel [1] was “No effect”. On the same count and under the same terms, then `CCCCC[C@H](O)/C=C/[C@H]1[C@H](O)CC(=O)[C@@H]1CCCCCCC(=O)O` [Prostaglandin E1], with “No effect”; and `NCCCCNCCCN` [Spermidine], with “No effect”. Same read-out and setting: under `NCCCNCCCCNCCCN` [Spermine] stands “No effect”. The same measure, in the same setting: then `CCCCCCCCCCCCC/C=C/[C@@H](O)[C@@H](N)CO` [Sphingosine (D-form), Sphingosine], with “No effect”; and `CCCCCCCCCCCCCCCCCC(=O)O` [Stearic acid (18:0), Stearic acid], with “No effect”. `Nc1nc2c(ncn2[C@@H]2O[C@@H]3COP(=O)(O)O[C@H]3[C@H]2O)c(=O)[nH]1` [cGMP]: the “effect on KACh channel activity” value at KACh channel [2] is on record as “no significant effect”. Turning to `O=P(O)(O)O[C@@H]1[C@H](O)[C@H](O)[C@@H](OP(=O)(O)O)[C@H](OP(=O)(O)O)[C@H]1O` [inositol trisphosphate], the “effect on KACh channel activity” value on KACh channel [2] was “no significant effect”. Turning to `CC/C=C\C/C=C\C/C=C\CCCCCCCC(=O)O` [α-linolenic acid [18:3 (n-3)], α-linolenic acid], the IC50 on KACh channel [1] (setting [5]) came out at 6.2 ± 0.8 µM. As to Lysophosphatidylethanolamine, at KACh channel [1], the “K 1/2 (effect on ATP-dependent gating of KACh channel)” value was “No effect”. Turning to Phosphatidylserine, the “K 1/2 (effect on ATP-dependent gating of KACh channel)” value at KACh channel [1] is given as “No effect”.

For “albumin: fatty acid–free bovine serum albumin”, the “reversal of inhibition of ATP-dependent gating” value with KACh channel [1] was “almost complete reversal”; with KACh channel [1] (listed as fatty acid-free albumin) it was “completely remove”. On to phosphatidylcholine, for which, at KACh channel [3], the τo1 is reported as 2.5 ± 0.6 ms. The compound phosphatidylethanolamine returned a τo1 at KACh channel [3] of 2.8 ± 0.5 ms. On to “phosphatidylinositol-4,5-bisphosphate [PIP2]”, for which the “open time constant of second open state” value at KACh channel [3] (30 μM PIP2 after GTPγS (100 μM) activation) was 2.6 ± 0.3 ms and 2.6 ms. In addition, the “increase in channel activity” value on KACh channel [3] (30 μM PIP2 after GTPγS activation) was “approximately twofold increase”. The “effect on rundown of KATP channels” value at KATP channel is on record as “prevented rundown”.
